# Data reported in ChEMBL document CHEMBL1275458, “First molecular characterization of group B streptococci with reduced penicillin susceptibility” (2008).
# Legend:
# Streptococcus pneumoniae = experiment: Antimicrobial activity against Streptococcus pneumoniae ATCC 49619 by agar dilution method; type: functional
# Summary of the method: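 MIC by agar dilution per CLSI recommendations. The strain is a penicillin-susceptible S. pneumoniae quality-control strain, run alongside the clinical GBS isolates. β-lactams tested were penicillin G, penicillin V, ampicillin, oxacillin, cefazolin, cefepime, cefotaxime, ceftizoxime and meropenem.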
# Streptococcus agalactiae [1] = experiment: Antimicrobial activity against penicillin-resistant Streptococcus agalactiae B1 by agar dilution method; type: functional
# Summary of the method: (§1)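 Agar dilution MICs run per the CLSI recommendation. S. pneumoniae ATCC 49619 was included as the quality control strain. β-lactams tested were penicillin G, penicillin V, ampicillin, oxacillin, cefazolin, cefepime, cefotaxime, ceftizoxime and meropenem. Test strains were S. agalactiae clinical sputum isolates and ATCC strains BAA-611 and 12403.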
# Streptococcus agalactiae [2] = experiment: Antimicrobial activity against penicillin-resistant Streptococcus agalactiae B6 by agar dilution method; type: functional; summary of the method: as §1
# Streptococcus agalactiae [3] = experiment: Antimicrobial activity against penicillin-resistant Streptococcus agalactiae B7 by agar dilution method; type: functional; summary of the method: as §1
# Streptococcus agalactiae [4] = experiment: Antimicrobial activity against penicillin-resistant Streptococcus agalactiae B8 by agar dilution method; type: functional; summary of the method: as §1
# Streptococcus agalactiae [5] = experiment: Antimicrobial activity against penicillin-resistant Streptococcus agalactiae B10 by agar dilution method; type: functional; summary of the method: as §1
# Streptococcus agalactiae [6] = experiment: Antimicrobial activity against penicillin-resistant Streptococcus agalactiae B12 by agar dilution method; type: functional; summary of the method: as §1
# Streptococcus agalactiae [7] = experiment: Antimicrobial activity against penicillin-resistant Streptococcus agalactiae B40 by agar dilution method; type: functional; summary of the method: as §1
# Streptococcus agalactiae [8] = experiment: Antimicrobial activity against penicillin-resistant Streptococcus agalactiae B60 by agar dilution method; type: functional; summary of the method: as §1
# Streptococcus agalactiae [9] = experiment: Antimicrobial activity against penicillin-resistant Streptococcus agalactiae B68 by agar dilution method; type: functional; summary of the method: as §1
# Streptococcus agalactiae [10] = experiment: Antimicrobial activity against penicillin-resistant Streptococcus agalactiae B502 by agar dilution method; type: functional; summary of the method: as §1
# Streptococcus agalactiae [11] = experiment: Antimicrobial activity against penicillin-resistant Streptococcus agalactiae B503 by agar dilution method; type: functional; summary of the method: as §1
# Streptococcus agalactiae [12] = experiment: Antimicrobial activity against penicillin-resistant Streptococcus agalactiae B513 by agar dilution method; type: functional; summary of the method: as §1
# Streptococcus agalactiae [13] = experiment: Antimicrobial activity against penicillin-resistant Streptococcus agalactiae B514 by agar dilution method; type: functional; summary of the method: as §1
# Streptococcus agalactiae [14] = experiment: Antimicrobial activity against penicillin-resistant Streptococcus agalactiae B516 by agar dilution method; type: functional; summary of the method: as §1
# Streptococcus agalactiae [15] = experiment: Antimicrobial activity against penicillin-resistant Streptococcus agalactiae ATCC BAA-611 harboring PBP-2X Q557E mutant gene by agar dilution method; type: functional; summary of the method: as §1
# Streptococcus agalactiae [16] = experiment: Antimicrobial activity against penicillin-resistant Streptococcus agalactiae ATCC BAA-611 harboring PBP-2X V405A mutant gene by agar dilution method; type: functional; summary of the method: as §1
# Streptococcus agalactiae [17] = experiment: Antimicrobial activity against penicillin-susceptible Streptococcus agalactiae ATCC 12403 by agar dilution method
# Streptococcus agalactiae [18] = experiment: Antimicrobial activity against penicillin-susceptible Streptococcus agalactiae ATCC BAA-611 by agar dilution method
SMILES,MIC (Streptococcus pneumoniae) [µg/mL],MIC (Streptococcus agalactiae [1]) [µg/mL],MIC (Streptococcus agalactiae [2]) [µg/mL],MIC (Streptococcus agalactiae [3]) [µg/mL],MIC (Streptococcus agalactiae [4]) [µg/mL],MIC (Streptococcus agalactiae [5]) [µg/mL],MIC (Streptococcus agalactiae [6]) [µg/mL],MIC (Streptococcus agalactiae [7]) [µg/mL],MIC (Streptococcus agalactiae [8]) [µg/mL],MIC (Streptococcus agalactiae [9]) [µg/mL],MIC (Streptococcus agalactiae [10]) [µg/mL],MIC (Streptococcus agalactiae [11]) [µg/mL],MIC (Streptococcus agalactiae [12]) [µg/mL],MIC (Streptococcus agalactiae [13]) [µg/mL],MIC (Streptococcus agalactiae [14]) [µg/mL],MIC (Streptococcus agalactiae [15]) [µg/mL],MIC (Streptococcus agalactiae [16]) [µg/mL],MIC (Streptococcus agalactiae [17]) [µg/mL],MIC (Streptococcus agalactiae [18]) [µg/mL]
CC1(C)S[C@@H]2[C@H](NC(=O)[C@H](N)c3ccccc3)C(=O)N2[C@H]1C(=O)O [AMPICILLIN],0.12,0.12,0.12,0.12,0.5,0.12,0.25,0.12,0.25,0.5,0.5,0.5,0.5,0.5,0.25,0.12,0.25,0.12,0.12
Cc1nnc(SCC2=C(C(=O)O)N3C(=O)[C@@H](NC(=O)Cn4cnnn4)[C@H]3SC2)s1 [CEFAZOLIN],1,2,1,0.5,1,1,1,1,1,0.5,0.5,0.5,1,1,0.5,2,0.5,0.12,0.12
CC1(C)S[C@@H]2[C@H](NC(=O)Cc3ccccc3)C(=O)N2[C@H]1C(=O)O [PENICILLIN G],0.25,0.5,0.25,0.25,0.25,0.5,0.25,0.5,0.25,0.5,0.5,0.25,1,0.25,0.25,0.5,0.25,0.06,0.06
CC1(C)S[C@@H]2[C@H](NC(=O)COc3ccccc3)C(=O)N2[C@H]1C(=O)O [PENICILLIN V],0.5,0.25,0.5,0.12,0.25,0.25,0.5,0.5,0.25,0.25,0.25,0.12,1,0.25,0.25,0.5,0.12,0.03,0.03
CO/N=C(\C(=O)N[C@@H]1C(=O)N2C(C(=O)[O-])=C(C[N+]3(C)CCCC3)CS[C@H]12)c1csc(N)n1 [CEFEPIME],0.03,0.5,0.25,0.25,0.5,0.25,0.5,0.25,0.25,0.5,0.5,0.25,1,0.5,0.5,0.5,0.5,0.06,0.06
CO/N=C(\C(=O)N[C@@H]1C(=O)N2C(C(=O)O)=C(COC(C)=O)CS[C@H]12)c1csc(N)n1 [CEFOTAXIME],0.03,2,1,0.12,0.25,0.5,0.5,0.5,0.25,0.25,0.25,0.25,1,0.25,0.25,0.5,0.12,0.06,0.06
CO/N=C(\C(=O)N[C@@H]1C(=O)N2C(C(=O)O)=CCS[C@H]12)c1csc(N)n1 [CEFTIZOXIME],0.12,128,32,4,64,16,32,32,32,4,16,16,64,32,16,32,16,0.12,0.12
C[C@@H](O)[C@H]1C(=O)N2C(C(=O)O)=C(S[C@@H]3CN[C@H](C(=O)N(C)C)C3)[C@H](C)[C@H]12 [MEROPENEM],0.06,0.06,0.06,0.25,0.12,0.06,0.25,0.06,0.12,0.12,0.25,0.12,0.25,0.25,0.12,0.12,0.12,0.03,0.03
Cc1onc(-c2ccccc2)c1C(=O)N[C@@H]1C(=O)N2[C@@H]1SC(C)(C)[C@@H]2C(=O)O [OXACILLIN],1,4,4,2,4,4,4,8,4,4,4,2,8,4,4,4,2,0.25,0.25
